Source: ChEMBL document CHEMBL4393712, “Discovery of chalcone-modified estradiol analogs as antitumour agents that Inhibit tumour angiogenesis and epithelial to mesenchymal transition” (Eur J Med Chem, 2019)
Calls of active or inactive are those of the source. The rule behind the calls is not given here.

Experiments:
MGC-803 = test: Antitumour activity against human MGC803 cells assessed as cell growth inhibition measured after 72 hrs by SRB assay; format: functional, cell-based; details: MGC-803, 72 h
Summary of the method: (§1)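 Exponentially growing cells trypsinized, seeded at 5 × 10^4 cells/mL in 96-well plates, cultured overnight, then exposed to compounds for 72 h. Cells fixed with 10% TCA 1 h, stained with SRB 15 min, dye dissolved in Tris-HCl, absorbance read; 50% growth-inhibitory concentration calculated.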

B16 = test: Antitumour activity against mouse B16 cells assessed as cell growth inhibition measured after 72 hrs by SRB assay; format: functional, cell-based; details: B16, 72 h; summary of the method: as §1
SK-N-SH = test: Antitumour activity against human SK-N-SH cells assessed as cell growth inhibition measured after 72 hrs by SRB assay; format: functional, cell-based; summary of the method: as §1
ECa-109 cell line = test: Antitumour activity against human EC109 cells assessed as cell growth inhibition measured after 72 hrs by SRB assay; format: functional, cell-based; details: ECa-109, 72 h; summary of the method: as §1
A549 = test: Antitumour activity against human A549 cells assessed as cell growth inhibition measured after 72 hrs by SRB assay; format: functional, cell-based; details: A549, 72 h; summary of the method: as §1
SMMC-7721 = test: Antitumour activity against human SMMC7721 cells assessed as cell growth inhibition measured after 72 hrs by SRB assay; format: functional, cell-based; details: SMMC-7721, 72 h; summary of the method: as §1
HEK293 = test: Cytotoxicity against human HEK293 cells measured after 48 to 72 hrs by MTT assay; format: cell-based
Summary of the method: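 Cells seeded at 3 × 10^3 per well in 96-well plates, incubated overnight, then given fresh medium with a range of drug concentrations for 48 h or 72 h. MTT added (final 500 µg/mL) for 4 h, formazan dissolved in DMSO, absorbance at 570 nm; IC50 derived. Mean ± SD of 3 independent tests.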

[1] = Solubility of the compound in water; format: physicochemical; details: buffer
Chorioallantoic membrane = test: Antiangiogenic activity in chicken chorioallantoic membrane assessed as reduction in neovascularization at 50 ug/ml measured after 72 hrs by CAM assay; format: functional; details: Gallus gallus
Summary of the method: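 Fertilized chicken eggs incubated 6 days at 37 °C; shell windowed and CAM treated (compounds and controls at […] as printed; saline vehicle control). Eggs re-incubated humidified; membranes fixed and harvested after 72 h. Angiogenesis scored by counting blood vessels and imaging neovascular zones; ten eggs per group.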

K562 = test: Anticancer activity against human K562 cells measured after 48 hrs by SRB assay; format: functional; details: K562, 48 h
SR = test: Anticancer activity against human SR cells measured after 48 hrs by SRB assay; format: functional
CCRF-CEM = test: Anticancer activity against human CCRF-CEM cells measured after 48 hrs by SRB assay; format: functional
RPMI-8226 = test: Anticancer activity against human RPMI8226 cells measured after 48 hrs by SRB assay; format: functional; details: RPMI-8226, 48 h
HCT-116 = test: Antiproliferative activity against human HCT116 cells measured after 48 hrs by SRB assay; format: functional; details: HCT-116, 48 h
U-251 = test: Antiproliferative activity against human U251 cells measured after 48 hrs by SRB assay; format: functional; details: U-251, 48 h
NCI-H460 = test: Antiproliferative activity against human NCI-H460 cells measured after 48 hrs by SRB assay; format: functional; details: NCI-H460, 48 h
MDA-MB-435 = test: Antiproliferative activity against human MDA-MB-435 cells measured after 48 hrs by SRB assay; format: functional; details: MDA-MB-435, 48 h

COc1cc2c(cc1O)CC[C@@H]1[C@@H]2CC[C@]2(C)C(=O)/C(=C/c3ccccc3)C[C@@H]12
IC50 (MGC-803): 17.7 µM
IC50 (B16): 17.8 µM
IC50 (SK-N-SH): 22.4 µM
IC50 (ECa-109 cell line): 22.8 µM
IC50 (A549): 19.4 µM
IC50 (SMMC-7721): 17.2 µM

COc1cc2c(cc1O)CC[C@@H]1[C@@H]2CC[C@]2(C)C(=O)/C(=C/c3ccc(Br)cc3)C[C@@H]12
IC50 (MGC-803): 14.1 µM
IC50 (HEK293): 48.9 µM
IC50 (B16): 2.6 µM
IC50 (SK-N-SH): 42 µM
IC50 (ECa-109 cell line): 17.6 µM
solubility [1]: Soluble
inhibition (Chorioallantoic membrane): Active
IC50 (A549): 39.4 µM
IC50 (SMMC-7721): 0.1 µM

COc1cc2c(cc1O)CC[C@@H]1[C@@H]2CC[C@]2(C)C(=O)/C(=C/c3cc(F)cc(F)c3)C[C@@H]12
IC50 (MGC-803): 10.7 µM
IC50 (B16): 14.2 µM
IC50 (SK-N-SH): 8 µM
IC50 (ECa-109 cell line): 16.2 µM
IC50 (A549): 15 µM
IC50 (SMMC-7721): 5.1 µM

COc1ccccc1/C=C/C(=O)c1cc2c(cc1O)CC[C@@H]1[C@@H]2CC[C@]2(C)[C@@H](O)CC[C@@H]12
IC50 (MGC-803): 9.8 µM
IC50 (B16): 16.5 µM
IC50 (SK-N-SH): 22.2 µM
IC50 (ECa-109 cell line): 26.5 µM
IC50 (A549): 5.9 µM
IC50 (SMMC-7721): 0.6 µM

COc1cc2c(cc1O)CC[C@@H]1[C@@H]2CC[C@]2(C)C(=O)/C(=C/c3ccc(S(C)(=O)=O)cc3)C[C@@H]12
IC50 (MGC-803): 10.5 µM
IC50 (HEK293): > 100 µM
IC50 (B16): 7.7 µM
IC50 (SK-N-SH): 20.5 µM
IC50 (ECa-109 cell line): 18.2 µM
IC50 (A549): 5.9 µM
IC50 (SMMC-7721): 37.3 µM

CN1CCN(C(=O)COc2ccc(/C=C3\C[C@H]4[C@@H]5CC=C6CC(Cl)CC[C@]6(C)[C@H]5CC[C@]4(C)C3=O)cc2)CC1 (stereo partly specified)
GI50 (K562): 2.61 µM
GI50 (SR): 1.79 µM
GI50 (CCRF-CEM): 3.94 µM
GI50 (RPMI-8226): 6.9 µM

COc1cc2c(cc1O)CC[C@@H]1[C@@H]2CC[C@]2(C)C(=O)/C(=C/c3ccc(F)cc3)C[C@@H]12
IC50 (MGC-803): 13.5 µM
IC50 (HEK293): 87.8 µM
IC50 (B16): 16.8 µM
IC50 (SK-N-SH): 27 µM
IC50 (ECa-109 cell line): 19.9 µM
solubility [1]: Soluble
inhibition (Chorioallantoic membrane): Active
IC50 (A549): 25.3 µM
IC50 (SMMC-7721): 8.2 µM

COc1cc2c(cc1O)CC[C@@H]1[C@@H]2CC[C@]2(C)C(=O)/C(=C/c3ccc(C)cc3)C[C@@H]12
IC50 (MGC-803): 20.5 µM
IC50 (B16): 6 µM
IC50 (SK-N-SH): 20.1 µM
IC50 (ECa-109 cell line): 22.5 µM
IC50 (A549): 53 µM
IC50 (SMMC-7721): 20.8 µM

COc1cc2c(cc1O)CC[C@@H]1[C@@H]2CC[C@]2(C)C(=O)/C(=C/c3ccc(Cl)cc3Cl)C[C@@H]12
IC50 (MGC-803): 15.8 µM
IC50 (B16): 16.5 µM
IC50 (SK-N-SH): 17.8 µM
IC50 (ECa-109 cell line): 15.3 µM
IC50 (A549): 15.5 µM
IC50 (SMMC-7721): 1.7 µM

C=C1CC[C@H]2[C@@H]3CCc4cc(O)c(/C=C/C(=O)c5cc(OC)c(OC)c(OC)c5)cc4[C@H]3CC[C@]12C
GI50 (HCT-116): 1.6 µM
GI50 (U-251): 1.4 µM
GI50 (NCI-H460): 2.6 µM
GI50 (MDA-MB-435): 1.6 µM

C[C@]12CC[C@@H]3c4cc(C(=O)/C=C/c5ccc(Cl)cc5)c(O)cc4CC[C@H]3[C@@H]1CC[C@@H]2O
IC50 (MGC-803): 15.7 µM
IC50 (B16): 15.3 µM
IC50 (SK-N-SH): 15 µM
IC50 (ECa-109 cell line): 14 µM
IC50 (A549): 12.1 µM
IC50 (SMMC-7721): 44.9 µM

C[C@]12CC[C@@H]3c4cc(C(=O)/C=C/c5cccc(Cl)c5)c(O)cc4CC[C@H]3[C@@H]1CC[C@@H]2O
IC50 (MGC-803): 8 µM
IC50 (B16): 12.4 µM
IC50 (SK-N-SH): 10.3 µM
IC50 (ECa-109 cell line): 8.5 µM
IC50 (A549): 10.9 µM
IC50 (SMMC-7721): 6.3 µM

COc1cc2c(cc1O)CC[C@@H]1[C@@H]2CC[C@]2(C)C(=O)/C(=C/c3cccc(Cl)c3)C[C@@H]12
IC50 (MGC-803): 12.3 µM
IC50 (HEK293): 77.1 µM
IC50 (B16): 10.1 µM
IC50 (SK-N-SH): 21 µM
IC50 (ECa-109 cell line): 24.3 µM
solubility [1]: Soluble
inhibition (Chorioallantoic membrane): Active
IC50 (A549): 22.6 µM
IC50 (SMMC-7721): 16.9 µM

C[C@]12CC[C@@H]3c4cc(C(=O)/C=C/c5ccc(OCc6ccccc6)cc5)c(O)cc4CC[C@H]3[C@@H]1CC[C@@H]2O
IC50 (MGC-803): > 128 µM
IC50 (HEK293): > 100 µM
IC50 (B16): > 128 µM
IC50 (SK-N-SH): > 128 µM
IC50 (ECa-109 cell line): > 128 µM
solubility [1]: Soluble
inhibition (Chorioallantoic membrane): Active
IC50 (A549): 52.6 µM
IC50 (SMMC-7721): > 128 µM

C[C@]12CC[C@@H]3c4cc(C(=O)/C=C/c5ccc(Cl)cc5Cl)c(O)cc4CC[C@H]3[C@@H]1CC[C@@H]2O
IC50 (MGC-803): 12.5 µM
IC50 (B16): 13.1 µM
IC50 (SK-N-SH): 22.7 µM
IC50 (ECa-109 cell line): 19.4 µM
IC50 (A549): 13.7 µM
IC50 (SMMC-7721): 14.5 µM

COc1cccc(/C=C/C(=O)c2cc3c(cc2O)CC[C@@H]2[C@@H]3CC[C@]3(C)[C@@H](O)CC[C@@H]23)c1
IC50 (MGC-803): 4 µM
IC50 (HEK293): 13.1 µM
IC50 (B16): 8.9 µM
IC50 (SK-N-SH): 4.5 µM
IC50 (ECa-109 cell line): 5.6 µM
solubility [1]: Soluble
inhibition (Chorioallantoic membrane): Active
IC50 (A549): 5.5 µM
IC50 (SMMC-7721): 26.1 µM

C[C@]12CC[C@@H]3c4cc(C(=O)/C=C/c5ccccc5Cl)c(O)cc4CC[C@H]3[C@@H]1CC[C@@H]2O
IC50 (MGC-803): 8.3 µM
IC50 (B16): 15.9 µM
IC50 (SK-N-SH): 16.4 µM
IC50 (ECa-109 cell line): 13.2 µM
IC50 (A549): 15.5 µM
IC50 (SMMC-7721): 11.3 µM

COc1cc2c(cc1O)CC[C@@H]1[C@@H]2CC[C@]2(C)C(=O)/C(=C/c3cccc(OC)c3OC)C[C@@H]12
IC50 (MGC-803): 18.3 µM
IC50 (HEK293): 51 µM
IC50 (B16): 12.7 µM
IC50 (SK-N-SH): 18.2 µM
IC50 (ECa-109 cell line): 10.5 µM
solubility [1]: Soluble
IC50 (A549): 20.4 µM
IC50 (SMMC-7721): 8.6 µM

COc1cc2c(cc1O)CC[C@@H]1[C@@H]2CC[C@]2(C)C(=O)/C(=C/c3cc(OC)c(OC)c(OC)c3)C[C@@H]12
IC50 (MGC-803): 18.7 µM
IC50 (B16): 18.8 µM
IC50 (SK-N-SH): 14.3 µM
IC50 (ECa-109 cell line): 13.9 µM
IC50 (A549): 14.5 µM
IC50 (SMMC-7721): 2.8 µM

COc1ccc(/C=C/C(=O)c2cc3c(cc2O)CC[C@@H]2[C@@H]3CC[C@]3(C)[C@@H](O)CC[C@@H]23)cc1
IC50 (MGC-803): 12.2 µM
IC50 (B16): 17.4 µM
IC50 (SK-N-SH): 18.9 µM
IC50 (ECa-109 cell line): 18.2 µM
IC50 (A549): 8.6 µM
IC50 (SMMC-7721): 16.1 µM

COc1cc2c(cc1O)CC[C@@H]1[C@@H]2CC[C@]2(C)C(=O)/C(=C/c3cccc([N+](=O)[O-])c3)C[C@@H]12
IC50 (MGC-803): 12.7 µM
IC50 (B16): 6.7 µM
IC50 (SK-N-SH): 24.5 µM
IC50 (ECa-109 cell line): 23.3 µM
solubility [1]: Soluble
IC50 (A549): 21.2 µM
IC50 (SMMC-7721): 8.1 µM
